An excerpt weighted towards active compounds, which were near 3.3% of everything screened.
HUVEC tox IL1B: toxic to HUVEC cells under IL-1B stimulation; HUVEC cell count loss, Hoechst imaging, IL-1B stimulated; cell count reduction, % at 2 µM; hit rate 0.41% among 94,000;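 active = cell count reduction more than 3 SD above the screen-wide mean, cut at about 70% in these data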;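 also: normalized per plate to untreated control cells as the no-loss baseline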
Measles CPE: protection of cells from measles virus | Measles virus-infected cells, CPE protection, absorbance | protection (pct of control), % at 4 µM | hit rate 1.5% among 140,000 | AID 841; in the data active = protection mostly above about 24%, no sharp cut-off; inactive = mostly below about 26%
HIV Rev-RRE inh: inhibitors of HIV-1 Rev-RRE RNA interaction | hit rate 0.79% among 97,000 | AID 704 | Rev peptide-RRE RNA binding, FRET | inhibition, % at 8 µM;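 active = inhibition above the screen-wide mean plus 3 SD, cut at about 35% in these data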;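 also: 0% = median DMSO wells and 100% = median Neomycin B control wells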
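Test system – labelled RRE RNA duplex and labelled Rev peptide · Signal – fluorescein-to-Cy5 FRET, 480 nm excitation · Evaluation – % inhibition of FRET ratio versus controls · Benchmarks – DMSO low control, neomycin B high control · Incubation – 5 min RNA-compound premix plus 15 min binding step, 25 °C · Medium – HEPES pH 7.5 salt buffer with EDTA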
FAK inh: inhibitors of human focal adhesion kinase | Q05397 | biochemical FAK kinase activity assay | inhibition, %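 (tested at 7 µM)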 | hit rate 0.84% among 97,000 | AID 727; in the data active = inhibition above about 19%;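 also: 0% = DMSO and 100% = reference compound high control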
Target sequence (Q05397 whole entry, looked up): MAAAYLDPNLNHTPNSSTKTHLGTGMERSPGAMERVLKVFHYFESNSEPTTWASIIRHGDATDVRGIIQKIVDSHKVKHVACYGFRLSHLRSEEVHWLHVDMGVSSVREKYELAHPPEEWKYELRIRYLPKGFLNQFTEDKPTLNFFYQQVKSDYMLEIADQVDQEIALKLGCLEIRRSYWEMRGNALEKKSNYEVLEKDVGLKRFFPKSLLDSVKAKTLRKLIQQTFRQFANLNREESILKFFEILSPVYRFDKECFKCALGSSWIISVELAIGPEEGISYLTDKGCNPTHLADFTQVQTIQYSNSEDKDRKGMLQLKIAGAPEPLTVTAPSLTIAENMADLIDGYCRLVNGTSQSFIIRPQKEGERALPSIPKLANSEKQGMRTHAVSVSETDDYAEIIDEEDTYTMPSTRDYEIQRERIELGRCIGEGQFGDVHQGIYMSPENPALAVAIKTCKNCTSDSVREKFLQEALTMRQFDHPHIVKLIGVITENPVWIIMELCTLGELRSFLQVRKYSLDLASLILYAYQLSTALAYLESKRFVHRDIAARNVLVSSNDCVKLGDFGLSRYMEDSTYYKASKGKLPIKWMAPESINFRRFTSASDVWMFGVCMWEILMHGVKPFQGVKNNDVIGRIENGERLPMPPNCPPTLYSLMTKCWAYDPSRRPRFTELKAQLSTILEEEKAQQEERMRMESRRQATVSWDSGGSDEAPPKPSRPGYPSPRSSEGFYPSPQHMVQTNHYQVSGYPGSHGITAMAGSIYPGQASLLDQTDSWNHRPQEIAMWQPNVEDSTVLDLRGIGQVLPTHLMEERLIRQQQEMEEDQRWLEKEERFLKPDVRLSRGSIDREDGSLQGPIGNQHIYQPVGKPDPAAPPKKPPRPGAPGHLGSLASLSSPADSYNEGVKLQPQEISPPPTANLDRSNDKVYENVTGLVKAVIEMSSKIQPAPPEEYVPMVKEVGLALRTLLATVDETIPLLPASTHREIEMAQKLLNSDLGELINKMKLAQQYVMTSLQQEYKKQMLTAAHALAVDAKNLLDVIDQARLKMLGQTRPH
NFkB transloc inh: blocks IL-1B driven NFkB nuclear translocation in HUVEC cells; HUVEC IL-1B NFkB p65 nuclear translocation imaging; inhibition, % at 2 µM; hit rate 0.43% among 94,000;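 active = inhibition above about 30% together with a positive call from visual inspection of the well image, limit read from the data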;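 also: nuclear over cytoplasmic p65 intensity ratio measured by imaging; 0% = IL-1B stimulated DMSO wells and 100% = unstimulated DMSO wells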
IL1B NFkB pot: enhances IL-1B driven NFkB nuclear translocation; HUVEC IL-1B NFkB p65 nuclear translocation imaging; activation, % at 2 µM; hit rate 0.3% among 94,000; AID 819;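 active = activation above 40%, about the mean plus 3 SD, also judged a hit on visual image review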;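 also: percent activation is computed from the nuclear over cytoplasmic p65 intensity ratio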
* = called active by the depositor; ? = inconclusive; / = no result shown; [ ] = remark or other dose.

SMILES	HUVEC tox IL1B	Measles CPE	HIV Rev-RRE inh	FAK inh	NFkB transloc inh	IL1B NFkB pot
O=C(Nc1ccccc1N1CCOCC1)C1CCN(S(=O)(=O)c2ccccc2F)CC1	/	15	/	/	/	/
CCCc1[nH]nc2c1C(c1ccc(OC)c(CSC3=NCCS3)c1)C(C#N)=C(N)O2 (stereo not given)	-34	28*	4	3	-2	2
CCN(CC)S(=O)(=O)c1ccc(-c2nnco2)cc1	/	2	/	/	/	/
CCCn1nc(-c2ccccc2)c2nc3ccccc3nc21	-13	35	94*[fluorescence artefact?]	4	2	-2
O=C(c1ccc(Br)o1)N1CCN(C/C=C/c2ccccc2)CC1	14	119*	5	0	0	0
Nc1nc(C(=O)N2CCOCC2)nn1S(=O)(=O)c1ccc(Cl)cc1	92*	1	5	2	-3	3
Cc1c2cc(O)c(=O)cc-2oc2cc(O)c(O)cc12	17	11	140*[fluorescence artefact?]	12	-5	5
Cc1c(N=C2SCC(=O)N2/N=C/c2ccccc2)c(=O)n(-c2ccccc2)n1C	/	7	/	/	/	/
Cc1sc2ncn(CCn3cnc4sc(C)c(C)c4c3=O)c(=O)c2c1C	9	22	2	-1	57*	-57
Nc1nnnn1/N=C/c1cccc(O)c1	-40	24	-1	3	-10	10
Cc1ccc(C2OC34CCCCCC3C(C#N)(C(=N)O4)C2(C#N)C#N)cc1 (stereo not given)	/	52*	/	/	/	/
Cc1cc(C(=O)NNC(=S)NC(C)c2ccccc2)c2ccccc2n1 (stereo not given)	-55	15	4	1	-10	10
CCOc1cc(Br)ccc1S(=O)(=O)N1CCC(C(N)=O)CC1	/	5	/	/	/	/
O=C(Cn1nc(Cc2ccncc2)c2ccccc2c1=O)N1CCc2ccccc2C1	4	2	6	3	-72	72*
O=C(NCc1ccccn1)c1cc(-c2ccc(-c3ccccc3)cc2)nc2ccccc12	/	50*	/	/	/	/
COc1cc(/C=N/NC(=O)Cc2ccccc2)ccc1Oc1ccc([N+](=O)[O-])cc1[N+](=O)[O-]	/	43*	/	/	/	/
Nc1c2c(nc3sc4c(c13)CCCCC4)CCCCC2	/	49*	/	/	/	/
Nc1ncnc2nc(SCC(=O)N3CCN(c4ccccc4)CC3)[nH]c12	-12	6	10	4	-32	32
O=C(Cc1ccccc1)Nc1nc2ccccc2s1	20	52*	2	5	9	-9
Cc1ccc(Nc2nc(-c3c(C)nc4ccccn34)cs2)cc1	34	7	6	6	34*	-34
O=C(Nc1cccc(C(=O)N2CCCCCC2)c1)c1ccco1	72*	4	4	1	14	-14
COCCCNC(=O)c1cccc(C(=O)NCCCOC)c1	14	23*	3	-2	20	-20
CCn1cc([N+](=O)[O-])c(C(=O)N2N=C(c3ccccc3)CC2c2ccc([N+](=O)[O-])cc2)n1 (stereo not given)	/	27*	/	/	/	/
CCOC(=O)NS(=O)(=O)c1ccc(CCNC(=O)c2cc(C)on2)cc1	/	5	/	/	/	/
O=C(COC(=O)CCSc1ccc(Cl)cc1)NCc1ccccc1	/	8	/	/	/	/
SMILES	HUVEC tox IL1B	Measles CPE	HIV Rev-RRE inh	FAK inh	NFkB transloc inh	IL1B NFkB pot
CCc1nn2cc(C(=O)c3cc(Cl)ccc3O)cnc2c1-c1ccc(F)cc1	/	17	/	/	/	/
Cn1c(=O)c(C(=O)COC(=O)c2cc(-c3ccccc3)nc3ccccc23)c(N)n(Cc2ccccc2)c1=O	/	25*	/	/	/	/
CCOC(=O)c1c(-c2ccc(OC)cc2)csc1NC(=O)COc1ccc2c(C)cc(=O)oc2c1	/	9	/	/	/	/
COc1cc(/C=N/NC(=O)CN2CCCCC2)ccc1OCc1ccccc1	/	34*	/	/	/	/
Cc1ccc(-n2nc(C(=O)c3ccccc3)n3c(=O)cc(-c4ccccc4)nc23)cc1	-52	26*	2	-2	-12	12
Cc1ccc(N(Cc2cc3cc(C)ccc3[nH]c2=O)S(=O)(=O)c2ccccc2)cc1	/	3	/	/	/	/
O=C1NC(=S)N/C1=C/c1cccc([N+](=O)[O-])c1O	-10	31	69*	3	3	-3
CCCCCc1ccc(-c2ccc(=O)[nH]n2)cc1	-32	21	13	-2	-49	?
CCCCNC(=S)N(C)/N=C/c1ccc(OCc2ccc(C(=O)OC)cc2)c(OC)c1	/	12	/	/	/	/
Cc1ccc(-c2oc3ccccc3c(=O)c2O)cc1	/	17	/	/	/	/
CCOC(=O)C1=C(C)Nc2ccc(C)cc2S1	-4	0	-1	-2	10	-10
COc1ccc(/C=C2\N=C(SC)SC2=O)cc1OC	-5	40*	8	-1	-10	10
CCOc1cc(N2CCOCC2)c(OCC)cc1NC(=O)Cc1cccc2ccccc12	20	8	-4	5	-63	63*
CC(NC(=O)Nc1ccc(O)cc1)(C(F)(F)F)C(F)(F)F	-24	4	4	10	6	-6
CSc1ccccc1NS(=O)(=O)c1ccc2c(c1)OCCO2	70*	3	-2	1	27	-27
CCCOc1ccc(C2C(C(=O)c3ccco3)=C(O)C(=O)N2CCN2CCOCC2)cc1OC (stereo not given)	-22	47*	-5	-3	-19	19
CC(=O)NCc1cccc(CNC(C)=O)n1	-18	10	7	-1	0	0
CC(C)CN(C(=O)CSc1nn(-c2ccc(Cl)cc2)c(=S)s1)C1CCS(=O)(=O)C1 (stereo not given)	/	4	/	/	/	/
CCCc1cc2c(c(NC(C)=O)n1)c(=O)oc1ccccc12	78*	16	6	-6	19	-19
Cc1cc(NC(=O)c2cc(-c3ccccn3)nc3ccccc23)no1	/	9	/	/	/	/
COc1cccc(-c2nc3sc4c(c3c(=O)[nH]2)CCCCC4)c1	/	5	/	/	/	/
Cc1ccc(/C=C2\SC(N3CCN(C(c4ccccc4)c4ccccc4)CC3)=NC2=O)o1	/	20	/	/	/	/
CSc1nc(NCC(C)C)nc(N2CCOCC2)n1	1	36*	1	0	-17	17
C=CCn1c(SCc2ccc(C(=O)Nc3ccccc3)cc2)nnc1-c1ccccc1	-45	4	9	-1	-60	?
O=C(NC1CCCCCC1)c1cccc(COCC(F)(F)F)c1	14	36*	13	-1	19	-19
COC(=O)c1cc(NC(=O)c2ccccc2)c(=O)oc1C/C=N\OCc1ccc(Cl)cc1Cl	/	7	48*	-3	/	/
O=C1OC(c2ccccc2)c2ccc3ccccc3c21 (stereo not given)	/	9	/	/	/	/
C/C=N/NC(=O)CCNC(=O)c1ccccc1	/	4	/	/	/	/
O=C(NCC(F)(F)F)Nc1cccnc1	90*	17	1	0	77*	-77
CN1CCC(=NNC(=O)C(=O)NC2CCCC2)CC1	-16	56*	4	-1	1	-1
